Test results published in ChEMBL document CHEMBL3862011, “Neuroprotective effects of benzyloxy substituted small molecule monoamine oxidase B inhibitors in Parkinson's disease” (Bioorg Med Chem, 2016).
Active and inactive are the calls of the source. No cut-off for these calls is given here.

Assays:
[1] = tested on: PC-12; experiment: Neuroprotective activity against 6-OHDA-induced apoptosis in rat PC12 cells assessed as decrease in nuclear condensation at 20 uM after 24 hrs by Hoechst 33258 staining-based fluorescent inverted microscopic method; format: functional, cell-based
Summary of the method: (§1)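 PC12 cells exposed to 6-OHDA or rotenone with test treatment were stained with Hoechst 33258 for 30 min, mounted on glass slides under cover slips, and examined by fluorescent inverted microscopy.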

[2] = tested on: PC-12; experiment: Neuroprotective activity against rotenone-induced apoptosis in rat PC12 cells assessed as late apoptotic cells at 40 uM after 24 hrs by 7-AAD/annexin V APC staining-based flow cytometric method (reference value: 9.9%); format: functional
[3] = tested on: PC-12; experiment: Neuroprotective activity against rotenone-induced toxicity in rat PC12 cells assessed as increase in cell viability after 24 hrs by phase-contrast microscopic method; format: functional, cell-based
Summary of the method: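 PC12 cells were exposed to 5-40 μM test compound together with 40 μM 6-OHDA or 1 μM rotenone for 24 h. Viability was judged from phase-contrast images against untreated controls.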

[4] = Cytotoxicity against rat PC12 cells assessed as cell survival at 100 uM after 24 hrs by MTT assay relative to control; format: toxicity, PC-12; conditions: read-out: Survival
[5] = tested on: PC-12; experiment: Neuroprotective activity against 6-OHDA-induced apoptosis in rat PC12 cells assessed as early apoptotic cells at 40 uM after 24 hrs by 7-AAD/annexin V APC staining-based flow cytometric method (reference value: 42.1%); format: functional
[6] = tested on: PC-12; experiment: Neuroprotective activity against rotenone-induced apoptosis in rat PC12 cells assessed as viable cells at 40 uM after 24 hrs by 7-AAD/annexin V APC staining-based flow cytometric method (reference value: 39.3%); format: functional; conditions: PC-12, 24 h, read-out: Activity
[7] = tested on: PC-12; experiment: Neuroprotective activity against rotenone-induced apoptosis in rat PC12 cells assessed as viable cells at 10 uM after 24 hrs by 7-AAD/annexin V APC staining-based flow cytometric method (reference value: 39.3%); format: functional; conditions: PC-12, 24 h, read-out: Activity
[8] = tested on: PC-12; experiment: Neuroprotective activity against 6-OHDA-induced apoptosis in rat PC12 cells assessed as necrotic cells at 40 uM after 24 hrs by 7-AAD/annexin V APC staining-based flow cytometric method (reference value: 0.6%); format: functional
[9] = tested on: PC-12; experiment: Neuroprotective activity against 6-OHDA-induced apoptosis in rat PC12 cells assessed as viable cells at 10 uM after 24 hrs by 7-AAD/annexin V APC staining-based flow cytometric method (reference value: […]); format: functional; conditions: PC-12, 24 h, read-out: Activity
[10] = in vitro; conditions: PAMPA
[11] = tested on: PC-12; experiment: Neuroprotective activity against 6-OHDA-induced apoptosis in rat PC12 cells assessed as early apoptotic cells at 10 uM after 24 hrs by 7-AAD/annexin V APC staining-based flow cytometric method (reference value: 42.1%); format: functional
[12] = tested on: PC-12; experiment: Neuroprotective activity against rotenone-induced apoptosis in rat PC12 cells assessed as viable cells at 5 uM after 24 hrs by 7-AAD/annexin V APC staining-based flow cytometric method (reference value: 39.3%); format: functional; conditions: PC-12, 24 h, read-out: Activity
[13] = tested on: PC-12; experiment: Neuroprotective activity against 6-OHDA-induced apoptosis in rat PC12 cells assessed as early apoptotic cells at 20 uM after 24 hrs by 7-AAD/annexin V APC staining-based flow cytometric method (reference value: 42.1%); format: functional
[14] = tested on: PC-12; experiment: Neuroprotective activity against rotenone-induced apoptosis in rat PC12 cells assessed as late apoptotic cells at 5 uM after 24 hrs by 7-AAD/annexin V APC staining-based flow cytometric method (reference value: 9.9%); format: functional
[15] = Cytotoxicity against rat PC12 cells assessed as cell survival at 20 uM after 72 hrs by MTT assay relative to control; format: toxicity, PC-12; conditions: read-out: Survival
[16] = tested on: PC-12; experiment: Neuroprotective activity against rotenone-induced apoptosis in rat PC12 cells assessed as early apoptotic cells at 5 uM after 24 hrs by 7-AAD/annexin V APC staining-based flow cytometric method (reference value: 2.2%); format: functional
[17] = tested on: PC-12; experiment: Neuroprotective activity against 6-OHDA-induced apoptosis in rat PC12 cells assessed as late apoptotic cells at 40 uM after 24 hrs by 7-AAD/annexin V APC staining-based flow cytometric method (reference value: 4.4%); format: functional
[18] = tested on: PC-12; experiment: Neuroprotective activity against 6-OHDA-induced apoptosis in rat PC12 cells assessed as necrotic cells at 20 uM after 24 hrs by 7-AAD/annexin V APC staining-based flow cytometric method (reference value: 0.6%); format: functional
[19] = tested on: PC-12; experiment: Neuroprotective activity against 6-OHDA-induced apoptosis in rat PC12 cells assessed as early apoptotic cells at 5 uM after 24 hrs by 7-AAD/annexin V APC staining-based flow cytometric method (reference value: 42.1%); format: functional
[20] = tested on: PC-12; experiment: Neuroprotective activity against 6-OHDA-induced apoptosis in rat PC12 cells assessed as viable cells at 20 uM after 24 hrs by 7-AAD/annexin V APC staining-based flow cytometric method (reference value: […]); format: functional; conditions: PC-12, 24 h, read-out: Activity
[21] = tested on: PC-12; experiment: Neuroprotective activity against rotenone-induced apoptosis in rat PC12 cells assessed as decrease in nuclear condensation at 20 uM after 24 hrs by Hoechst 33258 staining-based fluorescent inverted microscopic method; format: functional, cell-based; summary of the method: as §1
[22] = tested on: PC-12; experiment: Neuroprotective activity against rotenone-induced apoptosis in rat PC12 cells assessed as early apoptotic cells at 20 uM after 24 hrs by 7-AAD/annexin V APC staining-based flow cytometric method (reference value: 2.2%); format: functional
[23] = tested on: PC-12; experiment: Neuroprotective activity against 6-OHDA-induced apoptosis in rat PC12 cells assessed as late apoptotic cells at 10 uM after 24 hrs by 7-AAD/annexin V APC staining-based flow cytometric method (reference value: 4.4%); format: functional
[24] = tested on: PC-12; experiment: Neuroprotective activity against rotenone-induced apoptosis in rat PC12 cells assessed as viable cells at 20 uM after 24 hrs by 7-AAD/annexin V APC staining-based flow cytometric method (reference value: 39.3%); format: functional; conditions: PC-12, 24 h, read-out: Activity
[25] = tested on: PC-12; experiment: Neuroprotective activity against 6-OHDA-induced apoptosis in rat PC12 cells assessed as necrotic cells at 10 uM after 24 hrs by 7-AAD/annexin V APC staining-based flow cytometric method (reference value: 0.6%); format: functional
[26] = tested on: PC-12; experiment: Neuroprotective activity against rotenone-induced toxicity in rat PC12 cells assessed as increase in cell survival preincubated for 24 hrs followed by rotenone addition measured after 24 hrs by MTT assay; format: functional, cell-based
Summary of the method: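 PC12 cells in RPMI-1640 with 10% FBS were seeded at 5×10^3 cells/well. After 24 h, compounds at 20 μM were added for 24 h at 37 °C, followed by 6-OHDA (40 μM) or rotenone (1 μM) for 24 h. Viability by MTT (570 nm, reference 630 nm), expressed as percent of untreated control. […] Mean ± SEM.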

O=C1CCOc2cc(OCc3ccc(F)cc3)ccc21
Activity [1]: Active | Activity [2]: 9.2% | Activity [3]: Dose-dependent effect | viability at 24 h, 100 µM [4]: 93.1% | Activity [5]: 7% | viability at 40 µM [6]: 62.1% | viability at 10 µM [7]: 48% | Activity [8]: 1.9% | viability at 10 µM [9]: 70.7% | Papp at 16 h, 100 ug/ml [10]: 14.3 ×10⁻⁶ cm/s | Activity [11]: 22% | viability at 5 µM [12]: 54.2% | Activity [13]: 10.8% | Activity [14]: 9.3% | viability at 72 h, 20 µM [15]: 94.5% | Activity [16]: 3.3% | Activity [17]: 0.2% | Activity [18]: 1.1% | Activity [19]: 25.1% | viability at 20 µM [20]: 87.8% | Activity [21]: Active | Activity [22]: 2.5% | Activity [23]: 3.3% | viability at 20 µM [24]: 57.8% | Activity [25]: 4% | Activity [26]: Dose-dependent effect
